Assay results from different studies.
Compare with care: the assays were run in different laboratories.
Target: Serine/threonine-protein kinase RIO1 (RIOK1, Homo sapiens, UniProt Q9BRS2)
Sequence (Q9BRS2 1-568, as in one of the studies): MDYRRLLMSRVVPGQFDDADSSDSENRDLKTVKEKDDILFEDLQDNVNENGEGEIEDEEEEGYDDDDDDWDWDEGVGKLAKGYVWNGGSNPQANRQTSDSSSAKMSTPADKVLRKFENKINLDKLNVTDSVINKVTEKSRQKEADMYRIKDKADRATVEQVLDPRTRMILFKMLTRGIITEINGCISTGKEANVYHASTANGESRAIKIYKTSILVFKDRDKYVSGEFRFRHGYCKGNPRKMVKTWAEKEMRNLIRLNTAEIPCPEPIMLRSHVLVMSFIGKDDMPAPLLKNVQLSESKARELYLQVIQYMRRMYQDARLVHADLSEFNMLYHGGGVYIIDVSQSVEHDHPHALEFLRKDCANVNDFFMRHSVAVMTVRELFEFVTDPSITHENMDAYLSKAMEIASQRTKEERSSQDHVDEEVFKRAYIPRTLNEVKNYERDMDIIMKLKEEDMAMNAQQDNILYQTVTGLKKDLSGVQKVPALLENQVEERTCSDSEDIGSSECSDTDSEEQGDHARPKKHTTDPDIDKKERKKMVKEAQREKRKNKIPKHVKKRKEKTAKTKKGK

Structure (SMILES) | read-out | method | tested at | remaining binding
C[C@H]1CCN(c2nccc(-c3cnn4ncccc34)n2)C1 | binding |  | 1 µM | 62%
Cn1nc(C(=O)NCc2ccc(C(=O)O)cc2)cc1-c1ccc2[nH]ccc2c1 | cell-free assay | competition with immobilised ligand | 0.1 µM | 76%
F[C@@H]1CCN(c2nccc(-c3cnn4ncccc34)n2)C1 | binding |  | 1 µM | 93%
O=C(Nc1c[nH]nc1C(=O)NC1CCNCC1)c1cc(F)cc(F)c1 | binding | competition with immobilised ligand | 1 µM | 68%
CN(c1nccc(-c2cnn3ncccc23)n1)C1CC1 | binding |  | 1 µM | 100%
N#Cc1ccc(Nc2ccc3[nH]c(=O)[nH]c3c2)c(Cl)c1 | cell-free assay | competition with immobilised ligand | 1 µM | 100%
C[C@@H](c1ccc(-n2cnc3c(N)ncnc32)cc1)N1CCc2nn(C)c(Cc3ccccc3)c2C1=O | binding | competition with immobilised ligand | 0.1 µM | 69%
CN(C)c1nccc(-c2cnc3ncccn23)n1 | binding |  | 1 µM | 100%
O=C(c1ccc(Nc2ncc(Cl)c(-c3cc4ccccc4s3)n2)cc1)N1CCC(N2CCCC2)CC1 | binding | competition with immobilised ligand | 1 µM | 0%
c1cncc(-c2cccc(Nc3nccc(NC4CCCCC4)n3)c2)c1 | binding | competition with immobilised ligand | 10 µM | 26%
O=C(c1ccc(Nc2nccc(-c3cc4ccccc4s3)n2)cc1)N1CCC(N2CCCC2)CC1 | binding | competition with immobilised ligand | 1 µM | 0.1%
COc1cnc(Nc2cccc(S(N)(=O)=O)c2)nc1N1CCN(c2ccccc2)C(=O)C1 | binding | competition with immobilised ligand | 1 µM | 49%
O=S(=O)(NC1CCC(c2cc(F)ccc2F)(S(=O)(=O)c2ccc(Cl)cc2)CC1)C(F)(F)F (stereo not shown) | cell-free assay | competition with immobilised ligand | 1 µM | 98%
O=C(NCCCN1CCOCC1)c1ccc(Nc2nccc(-c3cc4ccccc4s3)n2)cc1 | binding | competition with immobilised ligand | 1 µM | 0.1%
CCC(=N\O)/C(C)=C/c1ccc(F)cc1 | cell-free assay | competition with immobilised ligand | 1 µM | 80%
Cc1cnn2ncc(-c3ccnc(N(C)C)n3)c2c1 | binding |  | 1 µM | 98%
CCN1CCN(Cc2ccc(C(=O)Nc3ccc(C)c(Oc4ccc5c(c4)CC(=O)N5)c3)cc2C(F)(F)F)CC1 | binding | competition with immobilised ligand | 1 µM | 90%
COc1ncc2cc3ccccc3nc2c1C#N | cell-free assay | competition with immobilised ligand | 5 µM | 93%
Cn1cc(Cl)c2c(Oc3c(F)cc(Nc4cc(Cl)nc(N)n4)cc3F)ccnc21 | cell-free assay | competition with immobilised ligand | 0.1 µM | 100%
FC(F)(F)Oc1cccc(-c2cnc3ccc(-c4ccncc4)nn23)c1 | cell-free assay | competition with immobilised ligand | 5 µM | 17%
CCCOc1ccc([C@@H]2[C@@H](C(=O)O)[C@H](c3ccc4c(c3)OCO4)CN2CC(=O)Nc2c(CC)cccc2CC)cc1 | cell-free assay | competition with immobilised ligand | 1 µM | 100%
c1cnn2ncc(-c3ccnc(N4CCC45COC5)n3)c2c1 | binding |  | 1 µM | 36%
